Measured values: PubChem BioAssay
Activity calls are given as the source filed them.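 How the source made its calls, unless noted: active means fluorescence slope after compound addition differing from the mean of all tested samples at 99.7% confidence, mostly higher but some lower; inactive means the rest.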

Columns and labels:
[1] = inhibitors of TNFa-induced NFkB p65 translocation, primary screen, imaging, HUVEC, MLSMR starter and 10KST1 sets (AID 438;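 active means inhibition above 20% together with a positive visual image hit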;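 further: compound added about 3h40 before a 20 min TNFalpha stimulation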;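 on inhibition: signal is the nuclear over cytoplasmic p65 intensity ratio per well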); conditions: HUVEC TNFa-induced p65 nuclear translocation; cell count: measured here: nuclei count (cytotoxicity indicator), at 2.08 µM; inhibition: at 2 µM, stronger effect = higher value, 0% TNFa-plus-vehicle, 100% no-TNFa wells
[2] = inhibitors of mutant huntingtin aggregation, primary screen, imaging, exon1htt(103Q)mCFP cells, high-content imaging (AID 483;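 active means visual image review flags a hit and inhibition of aggregation exceeds 20%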;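 further: compound exposure lasted 3 days before fixation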;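 on nuclei count: percent of the per-plate median nuclei count of sample wells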); conditions: exon1htt(103Q)mCFP cell line, aggregate imaging, at 2 µM; inhibition of aggregation: stronger effect = higher value; nuclei count: measured here: cell count, toxicity
[3] = inhibitors of E-selectin induction by TNFa, primary screen, imaging, HUVEC, immunofluorescence, MLSMR starter and 10KST1 sets (AID 487;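 active means visually confirmed hit in the image check and inhibition above 20%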;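 on inhibition: signal is fraction of cell area covered by stained E-selectin grains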;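 on nuclei count: 100% = median nuclei count of all wells on the same plate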); conditions: HUVEC TNFalpha-induced E-selectin immunofluorescence imaging, at 2 µM; inhibition: stronger effect = higher value; nuclei count: measured here: cell number, toxicity
[4] = target: Voltage-gated potassium channel subunit beta-2 (Rattus norvegicus) (UniProt P62483); assay: KvBeta enzyme negative modulators, primary screen, biochemical, NADPH fluorescence (AID 622;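 active means fluorescence slope higher than the sample average by over 3 SD, cut at about -0.22 in these data, passing the limit was not always enough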;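 further: slope of raw intensity against log time taken from 70 to 1610 s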); conditions: recombinant KvBeta, 4-cyanobenzaldehyde reduction, at 10 µM, stronger effect = higher value
Chain of Voltage-gated potassium channel subunit beta-2 (Rattus norvegicus) (P62483 whole entry, looked up): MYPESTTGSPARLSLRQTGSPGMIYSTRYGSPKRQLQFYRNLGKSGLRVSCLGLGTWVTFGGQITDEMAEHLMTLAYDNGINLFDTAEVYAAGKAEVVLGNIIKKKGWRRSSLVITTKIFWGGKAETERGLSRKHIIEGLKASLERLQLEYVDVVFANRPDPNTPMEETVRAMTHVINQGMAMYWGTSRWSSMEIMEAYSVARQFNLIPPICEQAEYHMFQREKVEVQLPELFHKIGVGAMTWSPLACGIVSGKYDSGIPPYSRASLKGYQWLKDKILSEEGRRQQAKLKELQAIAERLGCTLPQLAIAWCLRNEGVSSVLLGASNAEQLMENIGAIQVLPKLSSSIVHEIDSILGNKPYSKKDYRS

[5] = target: Voltage-gated potassium channel subunit beta-2 (Rattus norvegicus) (UniProt P62483); assay: KvBeta positive modulators, primary screen, biochemical, NADPH fluorescence (AID 623;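 active means NADPH fluorescence slope more negative than the mean of all samples by about 3 SD, 99.7% confidence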;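 further: fluorescence intensity change per second fitted from 20 to 320 s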); conditions: Recombinant KvBeta, NADPH fluorescence decrease slope, 10 min; at 10 µM; stronger effect = lower value
[6] = target: Muscarinic acetylcholine receptor M4 (Homo sapiens) (UniProt P08173); assay: compounds altering M4/GIRK thallium flux, either direction, primary screen, M4 allosteric agonist project, cell-based, HEK293 M4/GIRK, BTC-AM (AID 625); conditions: at 10 µM, actives lie on both sides;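 further: thallium influx through GIRK channels coupled to M4 in HEK293 cells with BTC-AM dye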
Chain of Muscarinic acetylcholine receptor M4 (Homo sapiens) (P08173 whole entry, looked up): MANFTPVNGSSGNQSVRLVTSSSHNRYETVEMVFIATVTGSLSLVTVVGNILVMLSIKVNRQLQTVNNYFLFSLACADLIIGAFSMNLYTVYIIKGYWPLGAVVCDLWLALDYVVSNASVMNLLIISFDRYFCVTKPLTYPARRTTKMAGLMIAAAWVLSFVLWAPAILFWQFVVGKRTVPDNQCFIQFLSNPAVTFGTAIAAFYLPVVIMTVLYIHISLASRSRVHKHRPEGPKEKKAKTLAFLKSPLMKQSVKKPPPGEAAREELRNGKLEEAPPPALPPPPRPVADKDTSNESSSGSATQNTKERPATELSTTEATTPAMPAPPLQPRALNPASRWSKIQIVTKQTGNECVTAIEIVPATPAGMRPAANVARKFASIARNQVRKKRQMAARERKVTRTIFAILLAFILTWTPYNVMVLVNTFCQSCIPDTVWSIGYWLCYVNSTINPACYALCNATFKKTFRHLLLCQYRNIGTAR
Outline: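 Material – HEK293 cells with M4 receptor and GIRK channels · Buffer or medium – pH 7.3 thallium assay buffer · Doses – one dose, 10 µM final · Timing – cells overnight at 37 °C, BTC-AM loading 1 h, reads 2 min total · Measured by – kinetic fluorescence with BTC-AM dye · Controls – carbachol and DMSO controls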

[7] = inhibitors of Sendai virus-induced IRF3 signaling, primary screen, TLR/RLR signaling modifier project, cell-based, Sendai virus stimulus, luciferase, 10K MLSCN set (AID 602276;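 active means inhibition at or above 50% at 10 µM; inactive means inhibition below 50%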;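 further: firefly luciferase from ISG56 promoter only with Renilla not read in this screen; 0% = Sendai virus plus DMSO and 100% = medium plus DMSO without virus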); conditions: HEK293 RL24 IRF3 luciferase reporter, at 10 µM, stronger effect = higher value
[8] = inhibitors of poly I:C-induced TLR3 signaling, primary screen, cell-based, poly I:C stimulus, luciferase, 10K MLSCN set (AID 602277;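 active means inhibition of the reporter signal at or above 50%; inactive means inhibition below 50%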); conditions: HEK293-TLR3 RL24 IRF3 luciferase reporter, at 10 µM, stronger effect = higher value

Structure (SMILES)	cell count [1]	inhibition [1]	inhibition of aggregation [2]	nuclei count [2]	inhibition [3]	nuclei count [3]	fluorescence slope [4]	NADPH fluorescence slope [5]	fluorescence slope [6]	inhibition [7]	inhibition [8]
CCCc1n[nH]c2c1/C(=N/O)CC(c1ccccc1)C2 (centres undefined)	522	-13.6% (inactive)	3.1% (inactive)	93.4%	-7.4% (inactive)	110%	-0.594 (inactive)	4.1e-05 (inactive)	0.0053 (inactive)	8.69% (inactive)	-7.88% (inactive)
COc1cc2c(cc1OC)CN(C(=O)COc1ccc(C#N)cc1)CC2	283	-7.5% (inactive)	4.5% (inactive)	91.8%	4.1% (inactive)	90.3%	-0.574 (inactive)	-4.9e-05 (inactive)	0.00682 (inactive)	6.14% (inactive)	4.87% (inactive)
CN1CCN(CCCNC(=O)C2CC(=O)N(C3CCCCC3)C2)CC1 (centres undefined)	259	-1.7% (inactive)	2.4% (inactive)	98%	15.5% (inactive)	89.4%	-0.548 (inactive)	-4.3e-05 (inactive)	0.00645 (inactive)	14.4% (inactive)	13.7% (inactive)
COc1ccc2nc(C)cc(N3CCOCC3)c2c1	401	-8.1% (inactive)	-8% (inactive)	104%	-34.7% (inactive)	84.3%	-0.484 (inactive)	-0.000239 (inactive)	0.0041 (inactive)	16.2% (inactive)	18.7% (inactive)
CCN1C(=O)N(CC)C2C1N(C(C)=O)C(=O)N2C(C)=O (centres undefined)	373	3.7% (inactive)	0.2% (inactive)	115%	-9.3% (inactive)	117%	-0.579 (inactive)	-6.5e-05 (inactive)	0.0074 (inactive)	13.4% (inactive)	16.9% (inactive)
COc1ccc(N2C(=O)CC(NC3CC3)C2=O)cc1 (centres undefined)	416	9.4% (inactive)	0.9% (inactive)	108%	7.7% (inactive)	110%	-0.577 (inactive)	1.5e-05 (inactive)	0.00561 (inactive)	16.4% (inactive)	24% (inactive)
CC(NC(=O)c1ccc(F)cc1)C(c1cccs1)N1CCN(C)CC1 (centres undefined)	466	-7.5% (inactive)	-8.9% (inactive)	93.6%	23% (inactive)	92.2%	-0.424 (inactive)	-5e-05 (inactive)	0.00581 (inactive)	5.9% (inactive)	15.9% (inactive)
COCCn1c(-c2ccc(OC)c(OC)c2)nc2ccccc21	247	-1.1% (inactive)	28.5% (inactive)	85.8%	16.7% (inactive)	77.6%	-0.536 (inactive)	-3.2e-05 (inactive)	0.00485 (inactive)	-2.29% (inactive)	11% (inactive)
O=C(O)CCC(=O)Nc1nc(-c2ccccc2)cs1	546	-24.7% (inactive)	-8.2% (inactive)	110%	4.3% (inactive)	147%	-0.449 (inactive)	0.00011 (inactive)	0.00599 (inactive)	16.3% (inactive)	23.8% (inactive)
Brc1ccc(-c2cn3cccnc3n2)cc1	514	3.4% (inactive)	-8.8% (inactive)	121%	-4.5% (inactive)	110%	-0.138 (active)	7.5e-06 (inactive)	0.00424 (inactive)	-47.6% (inactive)	-89.9% (inactive)
Cc1ccc(S(=O)(=O)N2CCC(C(=O)N[C@@H](Cc3ccccc3)C(=O)O)CC2)cc1	332	-14.4% (inactive)	11.7% (inactive)	99.8%	41.9% (inactive)	97.6%	-0.563 (inactive)	-4.9e-05 (inactive)	0.00616 (inactive)	-10.7% (inactive)	-5.08% (inactive)
O=C(c1ccc(-c2cccc(C(F)(F)F)c2)o1)N1CCOCC1	482	4.3% (inactive)	-17.9% (inactive)	117%	10.8% (inactive)	99.9%	-0.544 (inactive)	-3.4e-05 (inactive)	0.00523 (inactive)	-39.9% (inactive)	-93.2% (inactive)
COC(=O)c1[nH]c2c(c1C)C(=O)CC(c1cccs1)C2 (centres undefined)	315	4.5% (inactive)	-123% (inactive)	2%	-126% (inactive)	134%	-0.473 (inactive)	-2.2e-05 (inactive)	0.00476 (inactive)	34.9% (inactive)	79.5% (active)
COc1ccc(Cc2nnc3n2N=C(c2cc4ccccc4o2)CS3)cc1OC	378	-16.3% (inactive)	40.2% (active)	43.3%	38.3% (inactive)	51.6%	-0.346 (inactive)	-7.6e-05 (inactive)	0.00468 (inactive)	11.3% (inactive)	26% (inactive)
